Source: ChEMBL document CHEMBL4052819 (2017)
Values after ≈ are worked out from the molar mass of the structure shown. Active and inactive are the calls of the source. No cut-off for these calls is given here. Non-standard residues stand in square brackets, D forms with d. Residues, ends and D or L forms follow the SMILES beside them. *: point of attachment. Cha = N[C@@H](CC1CCCCC1)C(=O)O; Octanoyl = CCCCCCCC(=O)*; Dab = NCC[C@H](N)C(=O)O

Key:
[1] = test system: Klebsiella pneumoniae; assay: Potentiation of rifampicin-mediated antibacterial activity against Klebsiella pneumoniae ATCC 13883 assessed as rifampicin MIC at 2 ug/ml by checkerboard method (reference value: 16 ug/ml); assay type: functional
[2] = test system: Klebsiella pneumoniae; assay: Antibacterial activity against Klebsiella pneumoniae ATCC 13883 after 18 to 20 hrs by broth microdilution method; assay type: functional
[3] = test system: Acinetobacter baumannii; assay: Potentiation of vancomycin-mediated antibacterial activity against Acinetobacter baumannii ATCC 19606 assessed as decrease in vancomycin MIC at 4 ug/ml by checkerboard method relative to control; assay type: functional, ATCC 19606 = CIP 70.34 = JCM 6841
[4] = test system: Staphylococcus aureus; assay: Antibacterial activity against Staphylococcus aureus ATCC 29213 after 18 to 20 hrs in presence of 95% serum by broth microdilution method; assay type: functional
Summary of the method: (§1)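 Same microdilution with human serum as medium: compound 2-fold diluted in 100% serum, mixed 1:1 with 90% serum holding ~1.5 × 10^5 CFU/mL, giving 95% serum and final 0.5–64 μg/mL. MIC read as no visible growth after incubation as for the broth test.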

[5] = test system: Acinetobacter baumannii; assay: Potentiation of rifampicin-mediated antibacterial activity against Acinetobacter baumannii ATCC 19606 assessed as decrease in rifampicin MIC at 4 ug/ml by checkerboard method relative to control; assay type: functional, ATCC 19606 = CIP 70.34 = JCM 6841
[6] = test system: Klebsiella pneumoniae; assay: Potentiation of rifampicin-mediated antibacterial activity against Klebsiella pneumoniae ATCC 13883 assessed as decrease in rifampicin MIC at 2 ug/ml by checkerboard method relative to control; assay type: functional
[7] = test system: Klebsiella pneumoniae; assay: Potentiation of clarithromycin-mediated antibacterial activity against Klebsiella pneumoniae ATCC 13883 assessed as decrease in clarithromycin MIC at 4 ug/ml by checkerboard method relative to control; assay type: functional
[8] = test system: Escherichia coli; assay: Antibacterial activity against Escherichia coli ATCC 25922 in presence of 100% serum measured immediately post compound addition in serum by broth microdilution method; assay type: functional
Summary of the method: (§2)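 Serum stability: compound added to 100% human serum at final 64 μg/mL, held at 37 °C, sampled at 0, 6, 12 and 24 h. […] Residual activity compared with untreated control.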

[9] = test system: Pseudomonas aeruginosa; assay: Bactericidal activity against Pseudomonas aeruginosa ATCC 27853; assay type: functional; conditions: read-out: MBC99.9
Summary of the method: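 MBC from MIC plates at end point: 50 μL from each well with no visible growth plated on tryptic soy agar and counted. MBC taken as lowest concentration giving ≥99.9% fall in viable count relative to initial inoculum. Three independent experiments, one replicate each.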

[10] = test system: Pseudomonas aeruginosa; assay: Antibacterial activity against Pseudomonas aeruginosa ATCC 27853 after 18 to 20 hrs by broth microdilution method; assay type: functional
Summary of the method: (§3)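 Broth microdilution in tryptic soy broth: 2-fold dilutions mixed 1:1 with ~1.5 × 10^5 CFU/mL inoculum, final 0.5–32 μg/mL; 37 °C, 18–20 h. MIC taken as lowest concentration giving no visible growth. At least three independent experiments, one replicate each.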

[11] = test system: Staphylococcus aureus; assay: Antibacterial activity against Staphylococcus aureus ATCC 29213 after 18 to 20 hrs by broth microdilution method; assay type: functional; summary of the method: as §3
[12] = test system: Escherichia coli; assay: Antibacterial activity against Escherichia coli ATCC 25922 in presence of 100% serum after 24 hrs by broth microdilution method; assay type: functional; conditions: ATCC 25922, 24 h; summary of the method: as §2
[13] = test system: Klebsiella pneumoniae; assay: Potentiation of erythromycin-mediated antibacterial activity against Klebsiella pneumoniae ATCC 13883 assessed as decrease in erythromycin MIC at 4 ug/ml by checkerboard method relative to control; assay type: functional
[14] = test system: Acinetobacter baumannii; assay: Potentiation of rifampicin-mediated antibacterial activity against Acinetobacter baumannii ATCC 19606 assessed as rifampicin MIC at 2 ug/ml by checkerboard method (reference value: 16 ug/ml); assay type: functional; conditions: ATCC 19606 = CIP 70.34 = JCM 6841
[15] = test system: Acinetobacter baumannii; assay: Potentiation of erythromycin-mediated antibacterial activity against Acinetobacter baumannii ATCC 19606 assessed as decrease in erythromycin MIC at 4 ug/ml by checkerboard method relative to control; assay type: functional, ATCC 19606 = CIP 70.34 = JCM 6841
[16] = test system: Klebsiella pneumoniae; assay: Potentiation of vancomycin-mediated antibacterial activity against Klebsiella pneumoniae ATCC 13883 assessed as decrease in vancomycin MIC at 4 ug/ml by checkerboard method relative to control; assay type: functional
[17] = test system: Escherichia coli; assay: Antibacterial activity against Escherichia coli ATCC 25922 after 18 to 20 hrs by broth microdilution method; assay type: functional; summary of the method: as §3
[18] = test system: Klebsiella pneumoniae; assay: Potentiation of ampicillin-mediated antibacterial activity against Klebsiella pneumoniae ATCC 13883 assessed as decrease in ampicillin MIC at 4 ug/ml by checkerboard method relative to control; assay type: functional
[19] = test system: Staphylococcus aureus; assay: Antibacterial activity against methicillin-resistant Staphylococcus aureus ATCC 43300 after 18 to 20 hrs by broth microdilution method; assay type: functional
Summary of the method: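 Broth microdilution in tryptic soy broth: 2-fold dilutions mixed 1:1 with ~1.5 × 10^5 CFU/mL bacterial suspension in TSB, final 0.5–32 μg/mL, 37 °C for 18–20 h. MIC = lowest concentration with no visible growth. At least three independent experiments, one replicate each.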

[20] = test system: Acinetobacter baumannii; assay: Antibacterial activity against Acinetobacter baumannii ATCC 19606 after 18 to 20 hrs by broth microdilution method; assay type: functional; conditions: ATCC 19606 = CIP 70.34 = JCM 6841
[21] = test system: Escherichia coli; assay: Antibacterial activity against Escherichia coli ATCC 25922 after 18 to 20 hrs in presence of 95% serum by broth microdilution method; assay type: functional; summary of the method: as §1
[22] = test system: Acinetobacter baumannii; assay: Potentiation of clarithromycin-mediated antibacterial activity against Acinetobacter baumannii ATCC 19606 assessed as decrease in clarithromycin MIC at 4 ug/ml by checkerboard method relative to control; assay type: functional, ATCC 19606 = CIP 70.34 = JCM 6841
[23] = test system: Escherichia coli; assay: Antibacterial activity against Escherichia coli ATCC 25922 in presence of 100% serum after 12 hrs by broth microdilution method; assay type: functional; conditions: ATCC 25922, 12 h; summary of the method: as §2
[24] = test system: Enterococcus faecium; assay: Antibacterial activity against Enterococcus faecium ATCC 19434 after 18 to 20 hrs by broth microdilution method; assay type: functional; summary of the method: as §3
[25] = test system: Acinetobacter baumannii; assay: Potentiation of ampicillin-mediated antibacterial activity against Acinetobacter baumannii ATCC 19606 assessed as decrease in ampicillin MIC at 4 ug/ml by checkerboard method relative to control; assay type: functional, ATCC 19606 = CIP 70.34 = JCM 6841
[26] = test system: Escherichia coli; assay: Antibacterial activity against Escherichia coli ATCC 25922 in presence of 100% serum after 6 hrs by broth microdilution method; assay type: functional; conditions: ATCC 25922, 6 h; summary of the method: as §2
[27] = test system: Pseudomonas aeruginosa; assay: Bactericidal activity against Pseudomonas aeruginosa ATCC 27853 after 60 mins in presence of LPS; assay type: functional
Summary of the method: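 P. aeruginosa at ~10^6 CFU/mL in TSB with E. coli O111:B4 LPS (final 10, 25, 50 or 100 μg/mL), then compound at final 16 μg/mL. Incubated 37 °C, 200 rpm, 60 min; survivors counted on TSA. Three independent experiments, one replicate each.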

SMILES | MIC [1] [µg/mL] | MIC [2] [µg/mL] | fold change (FC) [3] | MIC [4] [µg/mL] | fold change (FC) [5] | fold change (FC) [6] | fold change (FC) [7] | MIC [8] [µg/mL] | MBC [9] [µg/mL] | MIC [10] [µg/mL] | MIC [11] [µg/mL] | MIC [12] [µg/mL] | fold change (FC) [13] | MIC [14] [µg/mL] | fold change (FC) [15] | fold change (FC) [16] | MIC [17] [µg/mL] | fold change (FC) [18] | MIC [19] [µg/mL] | MIC [20] [µg/mL] | also measured
CC[C@H](C)[C@H](NC(=O)[C@H](CCN)NC(=O)[C@@H](N)CC1CCCCC1)C(=O)N[C@@H](CCN)C(=O)N[C@H](Cc1ccccc1)C(=O)N[C@@H](CC(C)C)C(=O)N[C@@H](CCN)C(=O)N[C@@H](C(=O)N[C@@H](CC(C)C)C(=O)N[C@@H](CO)C(N)=O)C(C)C (H-[Cha][Dab]I[Dab][dF]L[Dab][dV]LS-NH2) | 0.0039 | 32 (≈ 28 µM) | 32 - 64 | > 64 | 4096 | >=8192 | 2048 - 4096 | 1 to 2 | 16 to 32 (≈ 14 to 28 µM) | 2 to 8 (≈ 1.75 to 7 µM) | > 32 | > 32 | 512 | 0.0039 to 0.0078 | 64 | 1 | 4 to 8 (≈ 3.5 to 7 µM) | 1 | 32 (≈ 28 µM) | ≥ 32 | MIC [21]: 2 µg/mL; fold change (FC) [22]: 2048; MIC [23]: > 32 µg/mL; MIC [24]: > 32 µg/mL; fold change (FC) [25]: 2 - 4; MIC [26]: > 32 µg/mL
CCCCCCCC(=O)N[C@@H](CCN)C(=O)N[C@H](C(=O)N[C@@H](CCN)C(=O)N[C@H](Cc1ccccc1)C(=O)N[C@@H](CC(C)C)C(=O)N[C@@H](CCN)C(=O)N[C@@H](C(=O)N[C@@H](CC(C)C)C(=O)N[C@@H](CCN)C(N)=O)C(C)C)[C@@H](C)CC (Octanoyl-[Dab]I[Dab][dF]L[Dab][dV]L[Dab]-NH2) | 0.0019 to 0.0039 | > 32 | 64 - 128 | 16 | 8192 | >=8192 | 2048 | 1 to 2 | 16 (≈ 14.2 µM) | 2 to 4 (≈ 1.77 to 3.54 µM) | > 32 | 2 | 512 | 0.0019 | 128 - 256 | 2 | 4 to 16 (≈ 3.54 to 14.2 µM) | 1 | 32 (≈ 28.3 µM) | ≥ 32 | Activity [27]: inactive; MIC [21]: 2 to 4 µg/mL; fold change (FC) [22]: 4096 - 8192; MIC [23]: 1 to 2 µg/mL; MIC [24]: 32 µg/mL (≈ 28.3 µM); fold change (FC) [25]: 16 - 32; MIC [26]: 2 µg/mL
